Experimental data reported in ChEMBL document CHEMBL1122621, “Antihypertensive activities of phenyl aminoethyl sulfides, a class of synthetic substrates for dopamine beta-hydroxylase” (J Med Chem, 1984).

B1: Dopamine beta-hydroxylase (Bos taurus), P15101 (protein)
chain: MQVPSPSVREAASMYGTAVAVFLVILVAALQGSAPAESPFPFHIPLDPEGTLELSWNISYAQETIYFQLLVRELKAGVLFGMSDRGELENADLVVLWTDRDGAYFGDAWSDQKGQVHLDSQQDYQLLRAQRTPEGLYLLFKRPFGTCDPNDYLIEDGTVHLVYGFLEEPLRSLESINTSGLHTGLQRVQLLKPSIPKPALPADTRTMEIRAPDVLIPGQQTTYWCYVTELPDGFPRHHIVMYEPIVTEGNEALVHHMEVFQCAAEFETIPHFSGPCDSKMKPQRLNFCRHVLAAWALGAKAFYYPEEAGLAFGGPGSSRFLRLEVHYHNPLVITGRRDSSGIRLYYTAALRRFDAGIMELGLAYTPVMAIPPQETAFVLTGYCTDKCTQLALPASGIHIFASQLHTHLTGRKVVTVLARDGRETEIVNRDNHYSPHFQEIRMLKKVVSVQPGDVLITSCTYNTEDRRLATVGGFGILEEMCVNYVHYYPQTQLELCKSAVDPGFLHKYFRLVNRFNSEEVCTCPQASVPEQFASVPWNSFNREVLKALYGFAPISMHCNRSSAVRFQGEWNRQPLPEIVSRLEEPTPHCPASQAQSPAGPTVLNISGGKG

How the values were obtained:
[1] = molecular target: T1, Dopamine beta-hydroxylase (Bos taurus) (UniProt P15101); assay: Compound was evaluated as substrate for Dopamine beta hydroxylase (DBH) from bovine adrenals and the enzymatic kinetic constant was reported as Kcat
T1 sequence (whole entry): B1 chain

Monoamine oxidase [2] = molecular target: T2, Monoamine oxidase (Bos taurus, UniProt P56560+P21398); assay: Compound was evaluated as substrate for monoamine oxidase (MAO) from bovine […] and the enzymatic kinetic constant was reported as Kcat; type: protein assay; settings: cattle
T2 sequence (P56560 whole entry): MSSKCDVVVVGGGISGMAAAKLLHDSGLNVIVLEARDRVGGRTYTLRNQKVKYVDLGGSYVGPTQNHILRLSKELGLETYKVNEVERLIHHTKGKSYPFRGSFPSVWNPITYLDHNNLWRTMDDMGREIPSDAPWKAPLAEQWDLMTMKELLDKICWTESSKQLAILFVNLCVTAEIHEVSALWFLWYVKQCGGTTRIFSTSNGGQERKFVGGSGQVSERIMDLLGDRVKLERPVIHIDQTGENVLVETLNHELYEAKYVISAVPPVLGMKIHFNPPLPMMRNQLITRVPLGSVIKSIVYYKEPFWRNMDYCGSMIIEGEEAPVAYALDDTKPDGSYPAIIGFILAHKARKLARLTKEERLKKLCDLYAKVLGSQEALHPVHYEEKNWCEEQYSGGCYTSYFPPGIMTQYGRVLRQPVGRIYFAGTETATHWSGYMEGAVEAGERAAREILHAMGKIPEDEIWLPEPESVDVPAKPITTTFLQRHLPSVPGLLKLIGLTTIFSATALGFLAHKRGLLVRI
T2 sequence (P21398 whole entry): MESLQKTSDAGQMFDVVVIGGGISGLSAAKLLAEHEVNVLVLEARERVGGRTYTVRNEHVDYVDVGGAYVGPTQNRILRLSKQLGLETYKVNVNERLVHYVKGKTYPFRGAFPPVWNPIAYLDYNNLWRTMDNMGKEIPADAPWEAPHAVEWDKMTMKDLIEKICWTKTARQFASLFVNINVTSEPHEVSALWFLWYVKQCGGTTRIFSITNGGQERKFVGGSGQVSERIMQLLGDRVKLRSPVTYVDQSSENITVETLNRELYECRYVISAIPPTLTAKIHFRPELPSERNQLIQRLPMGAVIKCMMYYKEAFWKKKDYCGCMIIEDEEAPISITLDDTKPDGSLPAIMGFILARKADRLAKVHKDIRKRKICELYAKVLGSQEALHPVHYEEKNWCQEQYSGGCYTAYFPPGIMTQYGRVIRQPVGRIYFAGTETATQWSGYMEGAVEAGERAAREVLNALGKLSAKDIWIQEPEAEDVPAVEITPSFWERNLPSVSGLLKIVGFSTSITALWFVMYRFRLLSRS
Outline: (§1)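 Bovine MAO, a mixed A/B isozyme preparation, commercial. Oxygen monitor assay in 0.1 M potassium phosphate pH 7.2, air-saturated, 37 °C. kcat and Km from computer fit to hyperbolic Michaelis-Menten equation. kcat based on total protein, assuming MW 290 000.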

monoamine oxidase (MAO) = molecular target: T3, monoamine oxidase (MAO) (Bos taurus, UniProt P21398+P56560); assay: Compound was evaluated as substrate for monoamine oxidase (MAO) from bovine […] and the enzymatic kinetic constant was reported as Km; type: protein assay; settings: cattle; outline: as §1
T3 sequence (P56560 whole entry): T2 sequence (P56560 whole entry)
T3 sequence (P21398 whole entry): T2 sequence (P21398 whole entry)

[3] = Ratio of the kinetic parameter Kcat to the Km on substrate […] from bovine adrenals; type: tissue-based; settings: Adrenal gland
[4] = Ratio of the kinetic parameter Kcat to the Km on substrate dopamine monoamine oxidase
Monoamine oxidase [5] = molecular target: T2, Monoamine oxidase; assay: Compound was evaluated as substrate for monoamine oxidase (MAO) from bovine […] and the enzymatic kinetic constant was reported as Kcat; c = Compounds displayed no trace of substrate activity even at high enzyme concentrations; type: protein assay; settings: cattle; outline: as §1
Monoamine oxidase [6] = molecular target: T2, Monoamine oxidase; assay: Compound was evaluated as substrate for monoamine oxidase (MAO) from bovine […] and the enzymatic kinetic constant was reported as Km; c = Compounds displayed no trace of substrate activity even at high enzyme concentrations; type: protein assay; settings: cattle; outline: as §1
[7] = Ratio of the kinetic parameter Kcat to the Km on substrate dopamine monoamine oxidase; c = Compounds displayed no trace of substrate activity even at high enzyme concentrations
[8] = substrate: CC(N)CSc1ccc(O)cc1; assay: (§2) Compound was evaluated as substrate for Dopamine beta hydroxylase (DBH) from bovine adrenals and the enzymatic kinetic constant was reported as Km; type: tissue-based; settings: Adrenal gland
[9] = substrate: CC(N)CSc1ccccc1; assay: as §2; type: tissue-based; settings: Adrenal gland
[10] = substrate: NCCCc1ccccc1; assay: as §2; type: tissue-based; settings: Adrenal gland
[11] = substrate: NCCSc1ccc(O)cc1; assay: as §2; type: tissue-based; settings: Adrenal gland
[12] = substrate: NCCSc1ccccc1; assay: as §2; type: tissue-based; settings: Adrenal gland
[13] = substrate: NCCc1ccc(O)cc1; assay: as §2; type: tissue-based; settings: Adrenal gland
[14] = substrate: NCCc1ccccc1; assay: as §2; type: tissue-based; settings: Adrenal gland

Molecule | k cat [1] | k cat (Monoamine oxidase [2]) | Km (monoamine oxidase (MAO)) | Ratio [3] | Ratio [4] | also measured
NCCc1ccccc1 [PHENETHYLAMINE] | 65 s⁻¹ | 0.23 s⁻¹ | 2.2 mM | 9300 M⁻¹ s⁻¹ | 100 M⁻¹ s⁻¹ | –
NCCCc1ccccc1 | 12 s⁻¹ | 0.17 s⁻¹ | 0.29 mM | 590 M⁻¹ s⁻¹ | 580 M⁻¹ s⁻¹ | –
CC(N)CSc1ccccc1 (racemic) | 20 s⁻¹ | – | – | 1000 M⁻¹ s⁻¹ | – | k cat (Monoamine oxidase [5]): No activity; Km (Monoamine oxidase [6]): No activity; Ratio [7]: No activity
NCCc1ccc(O)cc1 | 85 s⁻¹ | – | – | 42000 M⁻¹ s⁻¹ | – | –
NCCSc1ccc(O)cc1 | 36 s⁻¹ | 0.22 s⁻¹ | 0.049 mM | 8300 M⁻¹ s⁻¹ | 4500 M⁻¹ s⁻¹ | –
NCCSc1ccccc1 | 39 s⁻¹ | 0.43 s⁻¹ | 0.055 mM | 2300 M⁻¹ s⁻¹ | 7300 M⁻¹ s⁻¹ | –
CC(N)CSc1ccc(O)cc1 (racemic) | 44 s⁻¹ | – | – | 6700 M⁻¹ s⁻¹ | – | k cat (Monoamine oxidase [5]): No activity; Km (Monoamine oxidase [6]): No activity; Ratio [7]: No activity
B1 | – | – | – | – | – | Km [8]: 6.5 mM; Km [9]: 19.1 mM; Km [10]: 20.4 mM; Km [11]: 4.4 mM; Km [12]: 17.2 mM; Km [13]: 2 mM; Km [14]: 7 mM
